These results are taken from ChEMBL document CHEMBL3351931, “Synthesis of natural-like acylphloroglucinols with anti-proliferative, anti-oxidative and tube-formation inhibitory activity” (Eur J Med Chem, 2014).

Activity calls are given as the source filed them. The rule behind the calls is not given here.

Series [1] can be described thus: Antiproliferative activity against human HMEC1 cells after 72 hrs. The series is classed as functional, cell-based. The settings on record: HMEC-1, 72 h. The gist of the method: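 SV-40T-transfected HMEC-1 seeded 1.5 × 10³ cells/well in ECGM with 10% FCS, supplement mix and antibiotics, 37 °C, 5% CO2. After 24 h, a reference plate was crystal-violet stained for baseline. The remaining cells were given increasing compound concentrations (DMSO stock) for 72 h, then crystal violet stained and read at 540 nm. 0.1% DMSO in ECGM served as negative control. IC50 ± SD from three independent experiments with different passages, hexaplicates per concentration.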

Series [2] is described as follows: Antioxidant activity in phosphate buffer assessed as trolox equivalents ratio at pH 7.4 after 15 mins by ORAC-fluorescein assay. The settings on record: pH 7.4, 0.25 h. Format: physicochemical. The gist of the method:
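ORAC-FL: fluorescein probe (final 300 nM) in 75 mM phosphate buffer pH 7.4; antioxidant (test compounds 1–5 µM, five concentrations; Trolox 1–8 µM standards) preincubated with fluorescein 15 min at 37 °C. Reaction started with AAPH (final 12 mM). Fluorescence read every min for 80 min (ex 485/em 536 nm). AUC converted to Trolox equivalents; quadruplicate, ≥4 independent assays.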

For series [3], the system named is HMEC-1. The series is described as follows: Antiangiogenic activity in HMEC1 assessed as inhibition of tube formation at 12.5 to 100 uM after 19 hrs by matrigel assay. Format: functional. The settings on record: Homo sapiens.
In series [4] the test system is HMEC-1. The series is described as follows: Antiangiogenic activity in HMEC1 assessed as inhibition of tube formation at 6.25 to 50 uM after 19 hrs by matrigel assay. Format: functional. The settings on record: Homo sapiens.

The term IC50 denotes the concentration needed to halve the response being measured. Higher therefore signals a need for much substance. In series [1], `CC1(C)CCc2c(cc(O)c(C(=O)c3cc(O)cc(O)c3)c2O)O1` displayed an IC50 of 25.5 µM. In series [2], the Ratio came to 3.
Taken in the same sequence, the figures for `COc1ccc(C(=O)c2c(O)cc3c(c2O)CCC(C)(C)O3)cc1` were 43.4 µM and 1.1.
The molecule `CC(=O)c1c(O)cc(O)c2c1OC(C)(CCC=C(C)C)CC2` (stereo not drawn) returned an IC50 in series [1] of 20.3 µM. The Ratio in series [2] worked out at 0.8.
Taken in the same sequence, the figures for `CC1(C)CCc2c(cc(O)c(C(=O)c3ccc(O)c(O)c3)c2O)O1` were 0.88 µM and 2.8.
Molecule `CCCC(C)C(=O)c1c(O)cc(O)c(C/C=C(\C)CCC=C(C)C)c1O` (stereo not drawn) had an IC50 in series [1] of 8.7 µM. Moreover, in series [2], the Ratio came to 0.3.
On to `COc1ccc(C(=O)c2c(O)cc3c(c2O)CCC(C)(C)O3)cc1OC`, for which, in series [1], the IC50 worked out at 48 µM. Moreover, the Ratio in series [2] turned out to be 1.3. In series [3], the inhibition result was “Active”.
In series [1], `CCC(C)C(=O)c1c(O)cc(O)c(C/C=C(\C)CCC=C(C)C)c1O` (stereo not drawn) displayed an IC50 of 11 µM. For the same molecule, the Ratio in series [2] is reported as 0.4. In addition, the inhibition result in series [4] was “Active”.
`CC1(C)CCc2c(cc(O)c(C(=O)c3ccc(O)cc3)c2O)O1` came in with an IC50 in series [1] of 53.8 µM. The Ratio in series [2] is 6.6.
`COc1cc(C(=O)c2c(O)cc3c(c2O)CCC(C)(C)O3)cc(O)c1O` showed an IC50 in series [1] of 7.6 µM. For the same molecule, the Ratio in series [2] is 2.1.
As for `COc1cc(O)c(CC=C(C)C)c(O)c1C(=O)/C=C/c1ccc(O)cc1` [XANTHOHUMOL], in series [2], the Ratio is on record as 2.3.
In turn, `COc1cc(C(=O)c2c(O)cc3c(c2O)CCC(C)(C)O3)cc(OC)c1OC` gave an IC50 in series [1] of 51.5 µM.
`CC(C)=CCC/C(C)=C/Cc1c(O)cc(O)c(C(=O)C(C)C)c1O` registered an IC50 in series [1] of 21 µM. Moreover, in series [2], the Ratio was determined as 0.8.
The molecule `COc1cc(C(=O)c2c(O)cc3c(c2O)CCC(C)(C)O3)cc(OC)c1O` had an IC50 in series [1] of 23.9 µM. For the same molecule, the Ratio in series [2] amounted to 3.
For the molecule `CCC(C)C(=O)c1c(O)cc2c(c1O)CCC(C)(C)O2` (stereo not drawn), the IC50 in series [1] amounted to 29.3 µM. Further, the Ratio in series [2] came out at 1.2.
Take `CC(=O)c1c(O)cc(O)c(C/C=C(\C)CCC=C(C)C)c1O`: the IC50 in series [1] worked out at 22.5 µM. In series [2], the Ratio amounted to 1.
For `CCC(C)C(=O)c1c(O)cc(O)c2c1OC(C)(CCC=C(C)C)CC2` (stereo not drawn), in series [2], the Ratio is reported as 0.3.
In the case of `CCC(=O)c1c(O)cc(O)c(C/C=C(\C)CCC=C(C)C)c1O`, the IC50 in series [1] was 22.4 µM. The Ratio in series [2] is 0.6.
